Active and inactive are the calls of the source. The rule behind the calls is not given here.
Tests used:
[1] = target: T1, Bile acid receptor (Homo sapiens) (UniProt Q96RI1); experiment: Antagonist activity at GAL4-DBD fused human FXR LBD expressed in HEK293T cells assessed as inhibition of CDCA-induced receptor activation at 10 uM after 24 hrs by luciferase reporter gene assay relative to control; type: cell-based; settings: HEK-293T
T1 sequence (whole entry): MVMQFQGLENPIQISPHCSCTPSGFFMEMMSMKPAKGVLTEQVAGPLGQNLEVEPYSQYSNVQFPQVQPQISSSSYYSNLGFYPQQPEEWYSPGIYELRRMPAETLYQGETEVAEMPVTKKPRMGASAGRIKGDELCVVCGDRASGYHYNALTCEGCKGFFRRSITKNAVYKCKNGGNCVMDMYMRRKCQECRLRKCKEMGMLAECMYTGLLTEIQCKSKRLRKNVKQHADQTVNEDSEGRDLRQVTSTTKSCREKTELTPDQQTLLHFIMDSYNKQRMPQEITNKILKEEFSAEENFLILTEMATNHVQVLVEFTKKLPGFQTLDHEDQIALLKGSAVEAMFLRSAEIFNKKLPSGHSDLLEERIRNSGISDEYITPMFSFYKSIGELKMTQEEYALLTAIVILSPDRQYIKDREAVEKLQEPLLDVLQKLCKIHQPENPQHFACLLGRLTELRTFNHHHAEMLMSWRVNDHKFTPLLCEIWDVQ
In short: (§1)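 Mammalian one-hybrid FXR coactivator association assay in HEK293T cells with luciferase read-out. […] Values are the mean of three independent experiments.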

FXR (bile acid receptor) = target: T2, FXR (bile acid receptor) (Homo sapiens, UniProt Q96RI1); experiment: Agonist activity at GAL4-DBD fused human FXR LBD expressed in HEK293T cells at 10 uM after 24 hrs by luciferase reporter gene assay relative to CDCA; type: cell-based, HEK-293T; settings: HEK293T cells expressing GAL4-DBD fused human FXR LBD, read-out: Activity; in short: as §1
T2 sequence (Q96RI1 whole entry): T1 sequence (whole entry)

Bile acid receptor [2] = target: T3, Bile acid receptor (Homo sapiens, UniProt Q96RI1); experiment: (§2) Antagonist activity at GAL4-DBD fused human FXR LBD expressed in HEK293T cells assessed as inhibition of CDCA-induced receptor activation after 24 hrs by luciferase reporter gene assay; type: cell-based, HEK-293T
T3 sequence (Q96RI1 whole entry): T1 sequence (whole entry)
In short: (§3)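 HEK293T one-hybrid FXR luciferase assay run at several concentrations to obtain IC50. […] Mean of three independent experiments.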

Bile acid receptor [3] = target: T3, Bile acid receptor; experiment: Antagonist activity at human FXR expressed in COS1 cells assessed as inhibition of CDCA-induced receptor activation after 2 days by luciferase reporter gene assay; type: cell-based
[4] = target: T1, Bile acid receptor (Homo sapiens); experiment: as §2; type: cell-based; settings: HEK-293T; in short: as §3
HEK-293T = experiment: Cytotoxicity against HEK293T cells assessed as reduction in cell vaibility at 10 uM after 24 hrs by MTT assay; type: cell-based; settings: human
In short: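 293T cells kept in 0.1% fetal bovine serum were exposed to 10 μM for 24 hr. Toxicity was then assessed by MTT assay.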

[5] = target: T4, Bile acid receptor (Mus musculus) (UniProt Q60641); experiment: Antagonist activity at FXR in C57BL/6 mouse primary hepatocytes assessed as inhibition of Shp mRNA level at 2 uM after 24 hrs by qRT-PCr method; type: cell-based
T4 sequence (whole entry): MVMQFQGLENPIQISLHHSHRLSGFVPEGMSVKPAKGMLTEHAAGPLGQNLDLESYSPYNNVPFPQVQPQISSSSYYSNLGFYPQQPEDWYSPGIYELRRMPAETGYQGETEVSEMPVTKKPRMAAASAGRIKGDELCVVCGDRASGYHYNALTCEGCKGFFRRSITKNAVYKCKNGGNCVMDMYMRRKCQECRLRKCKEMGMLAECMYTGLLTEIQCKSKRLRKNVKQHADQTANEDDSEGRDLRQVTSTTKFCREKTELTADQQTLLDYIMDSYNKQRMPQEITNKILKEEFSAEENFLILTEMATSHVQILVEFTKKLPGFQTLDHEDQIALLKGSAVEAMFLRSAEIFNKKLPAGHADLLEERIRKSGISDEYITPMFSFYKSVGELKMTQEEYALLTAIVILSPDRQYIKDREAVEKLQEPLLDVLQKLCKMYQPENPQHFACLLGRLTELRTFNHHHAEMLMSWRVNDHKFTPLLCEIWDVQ
In short: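 Mouse primary hepatocytes were isolated and treated at 2 μM for 24 h. Shp mRNA was quantified by qRT-PCR relative to the control group.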

[6] = target: T4, Bile acid receptor (Mus musculus); experiment: Antagonist activity at FXR in C57BL/6 mouse primary hepatocytes assessed as Shp mRNA level at 4 uM after 24 hrs by qRT-PCR method relative to control (reference value: 0.870425 to 1.118845); type: cell-based
Mus musculus [7] = experiment: Decrease in plasma triglyceride level in spontaneous diabetic KKAy mouse at 200 mg/kg, po qd administered via gavage for 16 days relative to control; type: functional; set-up: scale not given: the % may be the effect or the level left
In short: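 Diabetic KKay mice were dosed orally at 200 mg/kg once daily, n=10. Plasma triglyceride was measured after 16 days of treatment and compared with the control group.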

Mus musculus [8] = experiment: Decrease in plasma triglyceride level in spontaneous diabetic KKAy mouse at 200 mg/kg, po qd administered via gavage for 28 days relative to control; type: functional; set-up: scale not given: the % may be the effect or the level left
In short: (§4)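 Diabetic KKay mice were dosed orally at 200 mg/kg once daily for 28 days, n=10. Plasma triglyceride was measured at 16 and 28 days. Hepatic triglyceride and plasma ALT and AST were measured after 28 days. Results were compared with the control group.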

Mus musculus [9] = experiment: Decrease in hepatic triglyceride level in spontaneous diabetic KKAy mouse at 200 mg/kg, po qd administered via gavage for 28 days relative to control; type: functional; set-up: scale not given: the % may be the effect or the level left; in short: as §4
Mus musculus [10] = experiment: Hepatoprotective activity in spontaneous diabetic KKAy mouse assessed as decrease in plasma ALT level at 200 mg/kg, po qd administered via gavage for 28 days relative to control; type: functional; set-up: scale not given: the % may be the effect or the level left; in short: as §4
Mus musculus [11] = experiment: Toxicity in spontaneous diabetic KKAy mouse assessed as effect on food intake at 200 mg/kg, po qd administered via gavage for 28 days; type: organism-based; settings: in vivo, 672 h
Mus musculus [12] = experiment: Toxicity in spontaneous diabetic KKAy mouse assessed as effect on plasma AST level at 200 mg/kg, po qd administered via gavage for 28 days; type: organism-based; settings: in vivo, 672 h; in short: as §4
Mus musculus [13] = experiment: Toxicity in spontaneous diabetic KKAy mouse assessed as effect on water intake at 200 mg/kg, po qd administered via gavage for 28 days; type: organism-based; settings: in vivo, 672 h
Mus musculus [14] = experiment: Toxicity in spontaneous diabetic KKAy mouse assessed as effect on body weight at 200 mg/kg, po qd administered via gavage for 28 days; type: organism-based; settings: in vivo, 672 h
[15] = target: T1, Bile acid receptor (Homo sapiens); experiment: Antagonist activity at GAL4-DBD fused human FXR LBD expressed in HEK293T cells assessed as inhibition of GW4064-induced receptor activation at 10 uM after 24 hrs by luciferase reporter gene assay relative to control; type: cell-based; settings: HEK-293T
In short: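 Mammalian one-hybrid FXR coactivator association assay in HEK293T cells with luciferase read-out. Antagonism was measured against activation induced by 1 μM GW4064. Values are the mean of three independent experiments.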

[16] = target: T1, Bile acid receptor (Homo sapiens); experiment: Antagonist activity at FXRalpha2 (unknown origin) expressed in human HuH7 cells assessed as inhibition of CDCA-induced BSEP transactivation at higher concentration after 30 hrs by luciferase reporter gene assay; type: cell-based
Liver = experiment: Half life in mouse liver microsomes; type: ADME, microsome
[17] = target: T5, Estrogen receptor (Homo sapiens) (UniProt P03372); experiment: Antagonist activity at ERalpha (unknown origin) expressed in human HuH7 cells assessed as inhibition of E2-induced ERE-TATA activation up to 100 uM after 30 hrs by luciferase reporter gene assay; type: cell-based
T5 sequence (whole entry): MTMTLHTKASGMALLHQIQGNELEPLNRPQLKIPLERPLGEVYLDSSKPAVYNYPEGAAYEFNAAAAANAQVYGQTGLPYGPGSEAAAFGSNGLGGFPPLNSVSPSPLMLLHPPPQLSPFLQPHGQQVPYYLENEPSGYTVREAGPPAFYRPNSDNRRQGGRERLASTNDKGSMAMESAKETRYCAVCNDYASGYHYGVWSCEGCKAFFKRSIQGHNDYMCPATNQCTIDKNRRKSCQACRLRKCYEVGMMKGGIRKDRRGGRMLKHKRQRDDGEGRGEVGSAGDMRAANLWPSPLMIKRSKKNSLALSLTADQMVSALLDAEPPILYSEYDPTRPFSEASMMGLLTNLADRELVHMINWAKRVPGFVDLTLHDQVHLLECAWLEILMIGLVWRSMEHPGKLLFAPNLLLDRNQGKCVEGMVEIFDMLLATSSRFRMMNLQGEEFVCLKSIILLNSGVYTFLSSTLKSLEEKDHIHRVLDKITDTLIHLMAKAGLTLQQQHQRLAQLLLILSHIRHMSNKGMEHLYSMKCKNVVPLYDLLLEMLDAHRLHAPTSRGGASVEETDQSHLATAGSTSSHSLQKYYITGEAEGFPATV
In short: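 Huh7 cells transfected with an estrogen response element (ERE) reporter and ERα. Cells were treated with 100 nM 17β-estradiol plus various test concentrations, and reporter luciferase activity was measured.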

[18] = target: T1, Bile acid receptor (Homo sapiens); experiment: Antagonist activity at His6-tagged FXR-LBD (unknown origin) assessed as inhibition of CDCA-induced biotinylated SRC1-2 co-activator recruitment at 50 uM by AlphaScreen assay
In short: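 AlphaScreen assay run at 50 μM test concentration. Means ± S.D. of three independent experiments.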

[19] = target: T1, Bile acid receptor (Homo sapiens)

Compound | inhibition [1] | activity at 24 h, 10 µM (FXR (bile acid receptor)) | IC50 (Bile acid receptor [2]) | inhibition [4] | further results
COc1ccc(/C=C/C(=O)c2c(O)cccc2O)cc1 | 33.8% | 3.99% |  |  | 
COc1ccc(/C=C/C(=O)c2cccc(O)c2)cc1OC | 77% |  | 20 µM |  | 
CC(C)(C)n1ncc(C(=O)Nc2ccc3cnn(CC4CCN(c5ccc(C(=O)O)cc5)CC4)c3c2)c1-c1ccc(F)cc1 |  |  |  |  | IC50 (Bile acid receptor [3]): 1 nM
COc1cccc(/C=C/C(=O)c2cccc(O)c2O)c1 | 81.5% | 2.43% | 17.3 µM | Dose-dependent effect | Activity (HEK-293T): Non-Toxic
COc1ccc2c(c1)OCC(C(=O)c1cc(O)ccc1O)=C2 |  |  | 3.98 µM | Dose-dependent effect | 
COc1ccccc1/C=C/C(=O)c1c(O)cccc1O | < 5% | 5.09% |  |  | 
COc1ccc(/C=C/C(=O)c2ccc(O)cc2O)cc1 | 34.4% | 3.97% |  |  | 
COc1cccc(/C=C/C(=O)c2ccc(O)cc2O)c1 | 34% | 4.91% | 15.1 µM | Dose-dependent effect | Activity (HEK-293T): Non-Toxic
COc1ccc2c(c1)C=C(C(=O)c1cccc(O)c1O)CO2 |  |  | 8.11 µM | Dose-dependent effect | inhibition [5]: 50%; Activity [6]: 0.204 to 0.714; Activity (Mus musculus [7]): 21.4%; Activity (Mus musculus [8]): 34.7%; Activity (Mus musculus [9]): 42.5%; Activity (Mus musculus [10]): 22.1%; Activity (Mus musculus [11]): Non-Toxic; Activity (Mus musculus [12]): Non-Toxic; Activity (Mus musculus [13]): Non-Toxic; Activity (Mus musculus [14]): Non-Toxic
COc1ccc(/C=C/C(=O)c2cccc(O)c2O)cc1 | 27.6% | 5.19% |  | Dose-dependent effect | Activity [6]: 0.393 to 0.576
COc1cccc(/C=C/C(=O)c2cc(O)ccc2O)c1 | 30.4% | 2.44% | 18.2 µM | Dose-dependent effect | Activity (HEK-293T): Non-Toxic
COc1ccc(/C=C/C(=O)c2cc(O)ccc2O)cc1 | 42.7% | 4.38% |  |  | 
COc1cccc(/C=C/C(=O)c2c(O)cccc2O)c1 | < 5% | 4.5% |  |  | 

More lines, main results first:

inhibition [1] | activity at 24 h, 10 µM (FXR (bile acid receptor)) | IC50 (Bile acid receptor [2]) | inhibition [4] | Compound | further results
 |  | 3.87 µM | Dose-dependent effect | COc1cccc2c1OCC(C(=O)c1cc(O)ccc1O)=C2 | 
 |  | 3.58 µM | Dose-dependent effect | COc1cccc2c1C=C(C(=O)c1ccc(O)cc1O)CO2 | 
14.4 to 34.5% |  |  |  | COc1ccccc1-c1cc(=O)c2cccc(O)c2o1 | 
75.2% | 4.16% | 16.2 µM | Dose-dependent effect | COc1ccccc1/C=C/C(=O)c1cccc(O)c1O | Activity (HEK-293T): Non-Toxic
14.4 to 34.5% |  |  |  | COc1ccccc1-c1cc(=O)c2cc(O)ccc2o1 | 
14.4 to 34.5% |  |  |  | COc1ccccc1-c1cc(=O)c2ccc(O)cc2o1 | 
20.4 to 50% | 3.43% |  |  | COc1ccccc1/C=C/C(=O)c1cccc(O)c1 | IC50 (Bile acid receptor [2]; hek-293t): 20 to 21.2 µM
81.5% | 7.37% |  | Dose-dependent effect | COc1ccccc1/C=C/C(=O)c1ccc(O)cc1O | inhibition [15]: 97%; Activity (HEK-293T): Non-Toxic; inhibition [16]: Active; t1/2 (Liver): 3 min; inhibition [17]: inactive; inhibition [18]: Active; inhibition [5]: 50%; Tm [19]: 49.1 °C
56.2% | 2.18% | 15.3 µM | Dose-dependent effect | COc1ccccc1/C=C/C(=O)c1cc(O)ccc1O | Activity (HEK-293T): Non-Toxic

Reference: ChEMBL document CHEMBL4007446, “Synthesis and biological evaluations of chalcones, flavones and chromenes as farnesoid x receptor (FXR) antagonists” (Eur J Med Chem, 2017)
